Laboratory results published in ChEMBL document CHEMBL1123494, “Irreversible blockage of opioid receptor types by ester homologues of beta-funaltrexamine” (J Med Chem, 1986).
“And” between values parts separate entries of the source, which are not always exact repeats. Identical values can stand only once.

Legend:
[1] = tested on: Opioid receptors; mu/kappa/delta; assay: Compound was tested for irreversible antagonist activity against opioid receptor in mouse vas deferens at a concentration of 20 nM expressed as IC50 of morphine divided by the compound; format: functional
Opioid receptor [2] = biological target: Opioid receptor (Mus musculus, UniProt P42866+P32300+P33534); assay: Compound was tested for agonist activity against opioid receptor in mouse vas deferens preparation; format: functional
[3] = tested on: Opioid receptors; mu/kappa/delta; assay: Compound was tested for irreversible antagonist activity against opioid receptor in mouse vas deferens expressed as IC50 of DADLE divided by the compound; format: functional, tissue-based
Method in brief: (§1)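 Mouse vas deferens incubated 30 min with 200 nM test ligand, then washed thoroughly (20 times). Morphine and DADLE dose-response curves were rerun in the same tissue. Ratio = agonist IC50 after treatment / control IC50 in that tissue. Where the standard agonist gave under 65% response after treatment, an IC20 was estimated from the plotted dose-response curve. Means of three determinations unless otherwise noted.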

Opioid receptor [4] = biological target: Opioid receptor (Rattus norvegicus, UniProt P33533+P34975+P33535); assay: The compound was tested for binding affinity against opioid receptor in rat brain membranes, using [3H]dihydromorphine as the radioligand; format: cell membranes
Method in brief: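 Rat forebrain was homogenised in ice-cold 0.05 M Tris-HCl pH 7.4 and washed twice by centrifugation at 4 °C. It was preincubated 10 min at 37 °C, washed again and resuspended at 10 mg/mL. Triplicate tubes held 1 nM [3H]dihydromorphine and at least seven drug concentrations, incubated 40 min at room temperature, then vacuum-filtered. Nonspecific binding was set with 10⁻⁶ M naloxone. Values are mean ± SEM of three experiments.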

[5] = tested on: Opioid receptors; mu/kappa/delta; assay: Compound was tested for agonist potency against opioid receptor in guinea pig ileal longitudinal muscle expressed as IC50 of morphine divided by the compound; format: functional
[6] = biological target: T1, Opioid receptors; mu/kappa/delta (Homo sapiens) (UniProt P41145+P41143+P35372); assay: Compound was tested for irreversible antagonist activity against opioid receptor in mouse vas deferens expressed as IC50 of morphine divided by the compound; format: functional, tissue-based; method in brief: as §1
[7] = biological target: T1, Opioid receptors; mu/kappa/delta (Homo sapiens); assay: Compound was tested for irreversible antagonist activity against opioid receptor in mouse vas deferens at a concentration of 200 nM, expressed as IC50 of nalorphine divided by the compound; format: functional
[8] = biological target: Opioid receptors; mu and delta (Mus musculus) (UniProt P42866+P32300); assay: Irreversible antagonist activity against opioid receptor in mouse vas deferens at 200 nM relative to IC50 of nalorphine; format: functional, tissue-based
[9] = biological target: T1, Opioid receptors; mu/kappa/delta (Homo sapiens); assay: Compound was tested for irreversible antagonist activity against opioid receptor in mouse vas deferens at a concentration of 20 nM, expressed as IC50 of nalorphine divided by the compound; format: functional
[10] = biological target: T1, Opioid receptors; mu/kappa/delta (Homo sapiens); assay: Compound was tested for irreversible antagonist activity against opioid receptor in mouse vas deferens, expressed as IC50 of morphine divided by the compound; format: functional
Method in brief: (§2)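 Mouse vas deferens tissue incubated 30 min with test ligand at 200 nM, then washed thoroughly (20 times). Standard agonist (morphine or DADLE) IC50 redetermined and divided by control IC50 from the same tissue (treated/control ratio). Where the agonist gave under 65% response after treatment, an IC20 was estimated from the plotted dose-response curve. Means of three determinations unless otherwise noted.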

[11] = biological target: T1, Opioid receptors; mu/kappa/delta (Homo sapiens); assay: Compound was tested for irreversible antagonist activity against opioid receptor in mouse vas deferens at a concentration of 20 nM, expressed as IC50 of morphine divided by the compound; format: functional
[12] = biological target: T1, Opioid receptors; mu/kappa/delta (Homo sapiens); assay: Compound was tested for irreversible antagonist activity against opioid receptor in mouse vas deferens, expressed as IC50 of DADLE divided by compound; format: functional; method in brief: as §2
[13] = biological target: T1, Opioid receptors; mu/kappa/delta (Homo sapiens); assay: Compound was tested for irreversible antagonist activity against opioid receptor in mouse vas deferens at a concentration of 100 nM, expressed as IC50 of morphine divided by the compound; format: functional
Mus musculus = species: Mus musculus; assay: Compound was tested for partial agonism in presence of morphine at conc. of 3 e-5; format: functional
[14] = biological target: T2, Opioid receptor (Mus musculus) (UniProt P42866+P32300+P33534); assay: Compound was tested for irreversible antagonist activity against opioid receptor in mouse vas deferens expressed as IC20 of morphine divided by the compound; format: functional, tissue-based; method in brief: as §1
[15] = biological target: T1, Opioid receptors; mu/kappa/delta (Homo sapiens); assay: Compound was tested for irreversible antagonist activity against opioid receptor in mouse vas deferens expressed as IC50 of morphine divided by the compound (experiment. 2); format: functional, tissue-based; method in brief: as §1
[16] = biological target: T1, Opioid receptors; mu/kappa/delta (Homo sapiens); assay: Compound was tested for irreversible antagonist activity against opioid receptor in mouse vas deferens expressed as IC50 of morphine divided by the compound (experiment 1); format: functional, tissue-based; method in brief: as §1
[17] = biological target: T2, Opioid receptor (Mus musculus); assay: Compound was tested for agonist activity against opioid receptor in mouse vas deferens preparation at concentration of 1E-7 M; format: functional

T1 sequence (P35372 whole entry, looked up): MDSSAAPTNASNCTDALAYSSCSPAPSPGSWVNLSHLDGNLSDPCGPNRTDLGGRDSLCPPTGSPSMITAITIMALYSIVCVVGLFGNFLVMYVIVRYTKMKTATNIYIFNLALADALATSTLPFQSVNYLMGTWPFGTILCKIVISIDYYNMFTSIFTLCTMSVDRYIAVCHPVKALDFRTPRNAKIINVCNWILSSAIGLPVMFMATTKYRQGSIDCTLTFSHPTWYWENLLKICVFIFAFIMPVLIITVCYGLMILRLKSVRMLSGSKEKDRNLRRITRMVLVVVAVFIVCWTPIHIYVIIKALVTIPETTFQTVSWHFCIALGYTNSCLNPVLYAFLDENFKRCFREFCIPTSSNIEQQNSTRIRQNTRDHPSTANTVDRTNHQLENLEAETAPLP
T1 sequence (P41143 whole entry, looked up): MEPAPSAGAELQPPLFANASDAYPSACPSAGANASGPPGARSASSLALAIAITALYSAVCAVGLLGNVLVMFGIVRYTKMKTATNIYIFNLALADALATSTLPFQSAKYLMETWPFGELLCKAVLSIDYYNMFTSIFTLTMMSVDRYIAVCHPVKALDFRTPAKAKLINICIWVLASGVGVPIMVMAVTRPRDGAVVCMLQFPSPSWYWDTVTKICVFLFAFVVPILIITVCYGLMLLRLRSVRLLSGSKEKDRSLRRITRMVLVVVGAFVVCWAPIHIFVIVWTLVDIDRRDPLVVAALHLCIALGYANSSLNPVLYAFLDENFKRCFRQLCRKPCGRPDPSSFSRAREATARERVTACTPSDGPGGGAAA
T1 sequence (P41145 whole entry, looked up): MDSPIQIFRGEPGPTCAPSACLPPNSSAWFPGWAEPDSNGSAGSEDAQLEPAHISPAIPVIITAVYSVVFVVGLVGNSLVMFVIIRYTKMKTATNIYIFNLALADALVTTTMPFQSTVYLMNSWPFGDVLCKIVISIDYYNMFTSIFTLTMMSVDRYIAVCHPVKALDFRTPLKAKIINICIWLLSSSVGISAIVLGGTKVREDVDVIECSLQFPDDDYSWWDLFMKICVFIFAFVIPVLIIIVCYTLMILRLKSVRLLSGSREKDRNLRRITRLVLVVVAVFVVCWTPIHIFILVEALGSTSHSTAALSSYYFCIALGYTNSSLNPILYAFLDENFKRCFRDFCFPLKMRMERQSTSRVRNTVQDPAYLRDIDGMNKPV
T2 sequence (P32300 whole entry, looked up): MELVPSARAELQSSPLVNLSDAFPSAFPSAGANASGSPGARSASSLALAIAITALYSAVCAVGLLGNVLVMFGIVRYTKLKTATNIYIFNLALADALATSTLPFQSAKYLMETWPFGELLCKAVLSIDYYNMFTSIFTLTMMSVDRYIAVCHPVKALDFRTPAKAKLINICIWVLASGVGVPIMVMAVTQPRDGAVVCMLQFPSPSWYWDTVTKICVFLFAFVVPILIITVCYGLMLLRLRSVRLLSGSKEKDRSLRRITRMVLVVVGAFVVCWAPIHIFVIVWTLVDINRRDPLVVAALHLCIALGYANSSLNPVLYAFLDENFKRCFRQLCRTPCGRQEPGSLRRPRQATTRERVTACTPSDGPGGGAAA
T2 sequence (P33534 whole entry, looked up): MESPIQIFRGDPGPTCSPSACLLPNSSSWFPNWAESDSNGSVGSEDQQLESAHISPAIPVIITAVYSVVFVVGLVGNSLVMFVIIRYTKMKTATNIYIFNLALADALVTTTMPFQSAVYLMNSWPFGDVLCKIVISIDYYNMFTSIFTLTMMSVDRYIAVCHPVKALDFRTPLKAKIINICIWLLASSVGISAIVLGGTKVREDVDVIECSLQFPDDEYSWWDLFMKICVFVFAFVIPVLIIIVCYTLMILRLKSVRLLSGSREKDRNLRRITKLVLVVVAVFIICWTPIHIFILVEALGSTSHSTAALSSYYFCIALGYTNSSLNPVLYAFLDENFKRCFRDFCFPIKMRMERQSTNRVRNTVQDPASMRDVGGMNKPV
T2 sequence (P42866 whole entry, looked up): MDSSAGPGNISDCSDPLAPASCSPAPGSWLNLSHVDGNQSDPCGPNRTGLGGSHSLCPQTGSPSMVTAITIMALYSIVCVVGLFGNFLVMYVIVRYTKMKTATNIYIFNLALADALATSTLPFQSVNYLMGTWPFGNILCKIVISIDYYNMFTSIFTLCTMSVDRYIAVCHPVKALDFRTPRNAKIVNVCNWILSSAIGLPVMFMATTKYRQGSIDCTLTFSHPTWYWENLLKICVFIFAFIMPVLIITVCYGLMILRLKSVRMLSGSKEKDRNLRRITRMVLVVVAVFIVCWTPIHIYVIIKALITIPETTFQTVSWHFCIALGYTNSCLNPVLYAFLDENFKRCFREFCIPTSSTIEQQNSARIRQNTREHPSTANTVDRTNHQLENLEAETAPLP
Chain of Opioid receptors; mu and delta (Mus musculus) (P32300 whole entry, looked up): as the sequence (P32300 whole entry, looked up) above
Chain of Opioid receptors; mu and delta (Mus musculus) (P42866 whole entry, looked up): as the sequence (P42866 whole entry, looked up) above

Row | Compound | Ratio [1] | IC50 (Opioid receptor [2]) [nM] | Ratio [3] | IC50 (Opioid receptor [4]) [nM] | Potency ratio [5] | Ratio [6] | Ratio [7] | Ratio [8] | Ratio [9] | Ratio [10] | Ratio [11] | Ratio [12] | Ratio [13] | Activity (Mus musculus) [%] | IC20 [14] [nM] | Ratio [15] | Ratio [16] | inhibition [17] [%]
1 | CCCCOC(=O)/C=C/C(=O)N[C@@H]1CC[C@@]2(O)C3Cc4ccc(O)c5c4C2(CCN3CC2CC2)[C@H]1O5 (some centres not stated) | 5.05 and 4.42 | 7 | 1.75 | 1.65 | 66.1 | 10 | – | – | – | – | – | – | – | – | – | – | – | –
2 | CCOC(=O)/C=C/C(=O)N[C@@H]1CC[C@@]2(O)C3Cc4ccc(O)c5c4C2(CCN3CC2CC2)[C@H]1O5 (some centres not stated) | 1.75 and 2.22 | 13 | 1.24 | 0.64 | 16.1 | 2.53 | 2.06 | 1.67 | – | – | – | – | – | – | – | – | – | –
3 | COC(=O)/C=C/C(=O)N[C@@H]1CC[C@@]2(O)[C@H]3Cc4ccc(O)c5c4[C@@]2(CCN3CC2CC2)[C@H]1O5 | – | 82 | – | 1.03 | 5 | – | – | – | 1.2 | 10.6 | 6 | 1.1 | 12 | – | – | – | – | –
4 | CCCOC(=O)/C=C/C(=O)N[C@@H]1CC[C@@]2(O)C3Cc4ccc(O)c5c4C2(CCN3CC2CC2)[C@H]1O5 (some centres not stated) | 2.46 and 1.69 | 21 | 1.52 | 1.56 | 147 | – | – | – | – | – | – | – | – | 56 | 200 | – | – | –
5 | O=C(/C=C/C(=O)OCCc1ccccc1)N[C@@H]1CC[C@@]2(O)C3Cc4ccc(O)c5c4C2(CCN3CC2CC2)[C@H]1O5 (some centres not stated) | 4.84 and 2.88 | 70.1 | 3.73 | 0.015 | 10.4 | – | – | – | – | – | – | – | – | – | – | 24.4 | 64.7 | –
6 | O=C(/C=C/C(=O)OCc1ccccc1)N[C@@H]1CC[C@@]2(O)C3Cc4ccc(O)c5c4C2(CCN3CC2CC2)[C@H]1O5 (some centres not stated) | 6.33 and 5.85 | – | 1.39 | 0.3 | 1.41 | – | – | – | – | – | – | – | – | – | 400 | – | – | 57
